{
  "source": "ChEMBL document CHEMBL4118256",
  "about": "“Second Generation of Mannich Base-Type Derivatives with in Vivo Activity against Trypanosoma cruzi” (J Med Chem, 2018)",
  "tested_on": "Mus musculus",
  "experiment": "Cardiotoxicity in Balb/c mouse infected with Trypanosoma cruzi MHOM/Pe/2011/Arequipa DTU 5 trypamastigotes assessed as change in ratio of creatine kinase in muscle to brain at 20 mg/kg, po once daily for 5 consecutive days starting from day 10 post infection measured on day 127 post infection by biochemical analysis relative to control",
  "assay_type": "toxicity, organism-based",
  "details": "in vivo",
  "outline": "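Serum clinical chemistry in Arequipa-infected female BALB/c mice. Oral 20 mg·kg-1 per day for 5 days, started day 10 or day 75 pi. Samples taken at day 16 pi or day 81 pi, and on necropsy day. Markers: CK-MB and LDH (U/L), AST, ALT and alkaline phosphatase (U/L), total bilirubin. Results scored relative to infected untreated controls; uninfected reference n = 15.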",
  "data": [
    {"smiles": "O=C(Cn1ccnc1[N+](=O)[O-])NCc1ccccc1", "note": "[BENZNIDAZOLE]", "values": [
      {"measurement": "Activity", "value": "< 10", "unit": "%"}
    ]}
  ]
}
